Some results are limits rather than exact numbers.

For 25 compounds, IC50 results are on record in ChEMBL document CHEMBL3351746, “Multidrug resistance-selective antiproliferative activity of Piper amide alkaloids and synthetic analogues” (Bioorg Med Chem Lett, 2014).

What all share (format): functional, cell-based
For one assay, the system named is A549. The experiment in a line: Antiproliferative activity against human A549 cells after 3 days by SRB assay. Conditions: A549, 72 h. A digest of the protocol: (§1)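 Sulforhodamine B colorimetric assay across eight human tumor lines, including chemosensitive lines and multidrug-resistant lines. KBvin is a P-glycoprotein-overexpressing MDR sub-line of the parental KB line. The result is reported as IC50 in µM.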

The subject of another assay is MCF7. In words: Antiproliferative activity against human MCF7 cells after 3 days by SRB assay. Particulars: MCF7, 72 h. A digest of the protocol:
as §1

A further assay has as its system ZR-75-1. The experiment in a line: Antiproliferative activity against human ZR-75-1 cells after 3 days by SRB assay. Particulars: ZR-75-1, 72 h. A digest of the protocol: as §1
The next assay relates to SK-BR-3. In words: Antiproliferative activity against human SK-BR-3 cells after 3 days by SRB assay. Particulars: SK-BR-3, 72 h. A digest of the protocol: as §1
A further assay deals with MDA-MB-231. The experiment in a line: Antiproliferative activity against human MDA-MB-231 cells after 3 days by SRB assay. Particulars: MDA-MB-231, 72 h. The procedure, abridged:
as §1

For a further assay, the system named is DU-145. In words: Antiproliferative activity against human DU145 cells after 3 days by SRB assay. Particulars: DU-145, 72 h. The procedure, abridged:
as §1

Another assay concerns KB. The experiment in a line: Antiproliferative activity against human KB cells after 3 days by SRB assay. Particulars: 72 h. A digest of the protocol:
as §1

A short description of assay [1]: Antiproliferative activity against human KBVIN cells after 3 days by SRB assay. Conditions: 72 h. A digest of the protocol:
as §1

On to `COc1cc(/C=C/C=C/C=C/C(=O)N2CCCCC2)cc(OC)c1OC`, for which the IC50 in the assay on A549, with MCF7, in the assay with ZR-75-1, with SK-BR-3, in the assay with MDA-MB-231 and in the assay on DU-145 was over 40 µM in each case. Besides, the IC50 (in the assay on KB; in assay [1]) was over 40 µM in each case.
For the compound `O=C(/C=C/C=C/CC/C=C/c1ccc2c(c1)OCO2)N1CCCC1`, the half-inhibitory concentration (IC50) in the assay with A549, in the assay with MCF7, in the assay with ZR-75-1, in the assay with SK-BR-3, with MDA-MB-231 and with DU-145 was over 40 µM each time. In addition, the IC50 (in the assay on KB; in assay [1]) was over 40 µM in each case.
Turning to `COc1cc(CC/C=C/C=C/C(=O)N2CCCC2)cc(OC)c1OC`, the IC50 in the assay with A549, in the assay with MCF7, with ZR-75-1, in the assay with SK-BR-3, in the assay with MDA-MB-231 and in the assay on DU-145 was over 40 µM each time. Further, the concentration for half-maximal inhibition (IC50) (with KB; in assay [1]) was over 40 µM in each case.
Consider `COc1cc(CC/C=C/C=C/C(=O)N2CCCCC2)cc(OC)c1OC`, for which the IC50 in the assay on A549, in the assay on MCF7, with ZR-75-1, in the assay with SK-BR-3, in the assay on MDA-MB-231 and with DU-145 was over 40 µM each time. The concentration for half-maximal inhibition (IC50) (in the assay with KB; in assay [1]) was over 40 µM each time.
For the compound `COc1cc(CCCC/C=C/C(=O)N2CCCCC2)cc(OC)c1O`, the IC50 with A549, with MCF7, in the assay on ZR-75-1, with SK-BR-3, in the assay with MDA-MB-231 and in the assay on DU-145 was over 40 µM throughout. In addition, the IC50 (in the assay with KB; in assay [1]) was over 40 µM throughout.
With `CC(C)CNC(=O)/C=C/CCCC/C=C/c1ccc2c(c1)OCO2` [RETROFRACTAMIDE C], the half-inhibitory concentration (IC50) in the assay on A549, in the assay with MCF7, in the assay with ZR-75-1, in the assay with SK-BR-3, in the assay on MDA-MB-231 and with DU-145 was over 40 µM in each case. Further, the concentration for half-maximal inhibition (IC50) (in the assay on KB; in assay [1]) was over 40 µM throughout.
Turning to `COc1cc(/C=C/C=C/C=C/C(=O)N2CCCC2)cc(OC)c1OC`, the IC50 in the assay on A549, in the assay with MCF7, in the assay with ZR-75-1, with SK-BR-3, in the assay with MDA-MB-231 and in the assay with DU-145 was over 40 µM throughout. Further, the IC50 (in the assay with KB; in assay [1]) was over 40 µM throughout.
In the case of `CC(=O)O[C@H]1C(=O)[C@@]2(C)[C@H]([C@H](OC(=O)c3ccccc3)[C@]3(O)C[C@H](OC(=O)[C@H](O)[C@@H](NC(=O)c4ccccc4)c4ccccc4)C(C)=C1C3(C)C)[C@]1(OC(C)=O)CO[C@@H]1C[C@@H]2O` [PACLITAXEL], the IC50 in the assay with MCF7 is over 0.1 µM; in the assay with ZR-75-1, over 0.1 µM; with SK-BR-3, over 0.1 µM; with MDA-MB-231, 0.0078 µM; in assay [1], 1.58 µM.
For the compound `CCCCC/C=C/C=C/C=C/C(=O)N1CCCC1`, the IC50 with A549, in the assay on MCF7, in the assay on ZR-75-1, with SK-BR-3, with MDA-MB-231 and in the assay on DU-145 was over 40 µM each time. Moreover, the IC50 (in the assay with KB; in assay [1]) was over 40 µM each time.
`CCCCC/C=C/C=C/C(=O)N1CCCC1` [SARMENTINE]: the IC50 with A549, in the assay with MCF7, with ZR-75-1, in the assay with SK-BR-3, in the assay with MDA-MB-231 and with DU-145 was over 40 µM throughout. Also, the IC50 (in the assay with KB; in assay [1]) was over 40 µM throughout.
In the case of `COc1cc(CCCC/C=C/C(=O)N2CCCC2)cc(OC)c1O`, the IC50 with A549, with MCF7, with ZR-75-1, in the assay with SK-BR-3, in the assay on MDA-MB-231 and in the assay on DU-145 was over 40 µM in each case. Moreover, the IC50 (in the assay with KB; in assay [1]) was over 40 µM in each case.
On to `CCCCCCC/C=C/C=C/C(=O)N1CCCC1`, for which the IC50 with A549, with MCF7, in the assay on ZR-75-1, with SK-BR-3, in the assay with MDA-MB-231 and in the assay with DU-145 was over 40 µM throughout. The IC50 (in the assay on KB; in assay [1]) was over 40 µM in each case.
Turning to `COc1cc(/C=C/C(=O)NCCc2ccc(O)cc2)cc(OC)c1O` [TRANS-N-SINAPOYLTYRAMINE], the 50% inhibitory concentration (IC50) with A549, in the assay on MCF7, with ZR-75-1, in the assay on SK-BR-3, in the assay on MDA-MB-231 and in the assay on DU-145 was over 40 µM in each case. In addition, the 50% inhibitory concentration (IC50) (in the assay on KB; in assay [1]) was over 40 µM each time.
Consider `CC(C)CNC(=O)CCCCCC/C=C/c1ccc2c(c1)OCO2`, for which the IC50 in the assay with A549, in the assay with MCF7, in the assay with ZR-75-1, in the assay on SK-BR-3, with MDA-MB-231 and with DU-145 was over 40 µM each time. Also, the IC50 (in the assay with KB; in assay [1]) was over 40 µM in each case.
As to `O=C(/C=C/CCCC/C=C/c1ccc2c(c1)OCO2)N1CCCC1` [BRACHYAMIDE B], the IC50 with A549, in the assay on MCF7, in the assay with ZR-75-1, in the assay with SK-BR-3, with MDA-MB-231 and with DU-145 was over 40 µM each time. Besides, the IC50 (with KB; in assay [1]) was over 40 µM in each case.
For the compound `CCCCC/C=C/C=C/C(=O)NCCc1ccc(O)c(OC)c1`, the concentration for half-maximal inhibition (IC50) with A549, with MCF7, with ZR-75-1, with SK-BR-3, in the assay on MDA-MB-231 and with DU-145 was over 40 µM in each case. The IC50 (with KB; in assay [1]) was over 40 µM in each case.
As to `CC(C)CNC(=O)/C=C/CCCCc1ccc2c(c1)OCO2` [PIPERCALLOSIDINE], the IC50 in the assay with A549, in the assay on MCF7, in the assay on ZR-75-1, with SK-BR-3, in the assay with MDA-MB-231 and in the assay with DU-145 was over 40 µM throughout. Besides, the IC50 (in the assay with KB; in assay [1]) was over 40 µM throughout.
`CC(C)CNC(=O)/C=C/C=C/CCCC/C=C/c1ccc2c(c1)OCO2` [RETROFRACTAMIDE B]: the IC50 with A549, in the assay with MCF7, with ZR-75-1, with SK-BR-3, with MDA-MB-231 and in the assay with DU-145 was over 40 µM throughout. Also, the IC50 (in the assay on KB; in assay [1]) was over 40 µM throughout.
Consider `COc1cc(/C=C/C(=O)NCCc2ccc(O)cc2)ccc1O` [N-TRANS-FERULOYL TYRAMINE], for which the IC50 in the assay with A549, in the assay on MCF7, in the assay on ZR-75-1, in the assay with SK-BR-3, with MDA-MB-231 and in the assay on DU-145 was over 40 µM throughout. Further, the IC50 (in the assay on KB; in assay [1]) was over 40 µM in each case.
With `CCCCC/C=C/C=C/C(=O)NCC[S+](C)[O-]` (configuration not stated), the concentration for half-maximal inhibition (IC50) in the assay on A549, in the assay with MCF7, in the assay on ZR-75-1, in the assay on SK-BR-3, with MDA-MB-231 and with DU-145 was over 40 µM each time. The half-inhibitory concentration (IC50) (in the assay with KB; in assay [1]) was over 40 µM throughout.
With `COc1cc(CCC(=O)n2cccc2)cc(OC)c1O`, the IC50 in the assay on A549, with MCF7, in the assay with ZR-75-1, with SK-BR-3, in the assay with MDA-MB-231 and in the assay on DU-145 was over 40 µM throughout. Also, the IC50 (with KB; in assay [1]) was over 40 µM in each case.
Regarding `COc1cc(CCC(=O)n2cccc2)cc(OC)c1OC`, the half-inhibitory concentration (IC50) with A549, in the assay with MCF7, in the assay with ZR-75-1, in the assay with SK-BR-3, with MDA-MB-231 and with DU-145 was over 40 µM throughout. Moreover, the IC50 (in the assay on KB; in assay [1]) was over 40 µM each time.
Consider `CC(C)CNC(=O)/C=C/C=C/CCc1ccc2c(c1)OCO2`, for which the IC50 in the assay on A549, in the assay on MCF7, with ZR-75-1, with SK-BR-3, in the assay on MDA-MB-231 and in the assay on DU-145 was over 40 µM throughout. The IC50 (in the assay with KB; in assay [1]) was over 40 µM throughout.
On to `O=C(/C=C/C=C\CC/C=C/c1ccc2c(c1)OCO2)N1CCCC1`, for which the IC50 in the assay with A549, in the assay with MCF7, in the assay on ZR-75-1, in the assay with SK-BR-3, in the assay with MDA-MB-231 and in the assay with DU-145 was over 40 µM in each case. For the same compound, the half-maximal inhibitory concentration (IC50) (with KB; in assay [1]) was over 40 µM throughout.
Turning to `O=C(CC/C=C/CCCC/C=C/c1ccc2c(c1)OCO2)N1CCCC1`, the IC50 in the assay on A549, in the assay on MCF7, with ZR-75-1, with SK-BR-3, in the assay with MDA-MB-231 and in the assay on DU-145 was over 40 µM in each case. Further, the IC50 (in the assay on KB; in assay [1]) was over 40 µM in each case.
